Statin myotox sup: suppressors of statin myotoxicity in C2C12 myotubes, primary screen, cell-based, single point, plate reader. actives 0.78% (n = 330,000). rescue of ATP level, % at 7.49 µM. C2C12 myotubes + simvastatin, ATP luminescence, 48 h; scaled: DMSO 0, geranylgeraniol control 100;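 active = mean ATP rescue above about 67%, or every replicate alone reaching that limit, limit read from the data, passing the limit was not always enough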;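 also: myotubes were challenged with 10 µM simvastatin during compound exposure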
Mot1-301 SUMO: yeast Mot1-301 growth rescue at high temperature, primary screen, SUMOylation pathway inhibitor project, S. cerevisiae, ATP luminescence, 38.5C; S. cerevisiae Mot1-301 growth rescue; percent above DMSO median, 100 means doubled; actives 1% (n = 320,000); AID 2716, 2010; growth rescue, % at 18.8 µM;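 active = every valid replicate shows activation above 250% relative to neutral control wells; inactive = the rest, any valid replicate at or below 250%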;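 also: OY570 slx delta 5 strain wells were the positive control but not used for scaling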
Cneo AK release: Cryptococcus neoformans cell lysis inducers, primary screen, AK release luminescence, single concentration; C. neoformans lysis, adenylate kinase release luminescence, 4 h; normalised: neutral wells 0, clomiphene wells 100; AID 651654, 2012; actives 0.2% (n = 360,000); lysis activity, % at 15 µM;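 active = mean lysis activity across replicates of at least 80%, whatever share of replicates individually reach that level; inactive = mean lysis activity below 80%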
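Material – log-phase Cryptococcus neoformans yeast cells · Input – 5 × 10^6 yeast cells/mL · Medium – fresh YPD growth medium · Doses – single compound concentration per well · Timing – static 4 h at 37 °C with compound, 1 h detection · Detection – adenylate kinase release luminescence · Read-out – signal increase indicating cell lysis · Control set – Clomiphene as positive lysis control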
Yeast Mot1 SUMO: growth restoration of Mot1-301 yeast on galactose, dose response, SUMO pathway inhibitor project, whole organism, S. cerevisiae, ATP luminescence, cherry-picked samples; 2,300 tested, under 10 active; shares compounds with Mot1-301 SUMO; S. cerevisiae Mot1-301 galactose growth, 24 h; -100 = growth of slx-deleted rescue strain; AID 493004, 2010; growth activity, percent, % at 42 µM;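 active = Signal drops as the depositor expects, and the fitted half-maximal dose is no more than ten times the top valid tested dose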;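 also: more negative values mean stronger growth rescue toward the control strain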
An asterisk follows results filed as active; . = not tested or not shown; + = active, no number; [ ] = dose if it differs, or a comment. Most compounds without a hit are left out; they make up all but 1.5% or so of the library.

SMILES	Statin myotox sup	Mot1-301 SUMO	Cneo AK release	Yeast Mot1 SUMO
CCCN1C[C@@H](C)[C@@H](OC)CN(C)C(=O)c2ccc(NC(=O)C3CC3)cc2OC[C@H]1C	5.6	.	0.3	.
Cc1noc(C)c1NC(=O)N(C)C[C@H]1Oc2ccc(NC(=O)Nc3ccc(F)cc3)cc2CC(=O)N([C@H](C)CO)C[C@H]1C	-10.8	.	-0.3	.
CCNC(=O)C[C@@H]1CC[C@H]2[C@@H](COc3ccc(NC(=O)Nc4cccc(F)c4)cc3C(=O)N2C)O1	-4.3	.	0.5	.
OCCNCCNCc1ccc(-c2ccccc2)cc1	.	15.6	.	.
C[C@H]1CN([C@@H](C)CO)C(=O)Cc2cc(NC(=O)CCCN(C)C)ccc2O[C@H]1CN(C)S(=O)(=O)c1ccc(F)cc1	-16.4	.	51.8	.
O=C(CC1CC1)Nc1ccc2c(c1)[C@@H]1C[C@@H](CC(=O)N3CCc4ccccc4C3)O[C@@H](CO)[C@@H]1O2	9.8	.	21.4	.
C[C@H](NC(=O)[C@H](Cc1ccccc1)n1c(=O)[nH]c2ccccc2c1=O)C(=O)N1CCC[C@H]1C(=O)O	-3.3	-9.1	-0.6	.
Cc1cc(C)cc(C(=O)NC(CC(N)=O)c2ccc(NCCN3CCCC3)c([N+](=O)[O-])c2)c1 (configuration not stated)	-4.0	6.8	1.5	.
COc1ccc(Cl)cc1N(C(=O)c1ccco1)C(C(=O)NC1CCCC1)c1ccncc1 (configuration not stated)	-8.4	407.3*	-2.7	0.3
COc1cccc(NC(=O)CN(C)C(=O)/C=C/c2cn(-c3ccccc3)nc2-c2ccc(C)cc2)c1	.	-7.5	.	.
CNC(=O)c1cc(OCC(F)(F)F)ccc1OCC(F)(F)F	.	6.3	.	.
Cc1n[nH]c(=O)nc1NCc1ccc(Cl)cc1	-16.4	627.4*	2.2	0.0
O=[N+]([O-])c1cnc2ccccc2c1	5.8	2.8	7.0	.
CCc1ccccc1NC(=O)N[C@@H](C)C(=O)OC	-0.5	649.8*	.	0.3
O=C(Nc1nc2ccccc2s1)c1cc(-c2ccccc2)nn1-c1ccccc1	.	4.3	-5.5	.
S=C(NCCc1c[nH]c2ccccc12)NC1CCCC1	.	2.9	.	.
COc1cc2c(cc1NC(=O)c1cccnc1)oc1ccccc12	-54.0	554.6*	1.5	-1.2
Cc1ccc(-c2ccc3c(c2)O[C@@H](CN(C)Cc2ccccc2)[C@@H](C)CN([C@@H](C)CO)S3(=O)=O)cc1	-24.6	.	2.0	.
COc1ccc(C(=O)CC(=O)C(=O)Nc2ccc(C)c(C)c2)cc1	-10.3	538.5*	0.2	-0.1
CCC(=O)Nc1nc(CC(=O)Nc2ccccc2OC)cs1	5.5	+	2.7	0.3
COc1ccc(Cn2nnnc2CN2CCOCC2)cc1	11.3	7.0	0.2	.
O=C(c1cc(-c2ccc(Cl)c(Cl)c2)on1)N1CCN(c2ccccc2)CC1	-3.3	+	.	-0.1
CC1CCCN(C(=O)Cc2ccc(F)cc2)C1 (configuration not stated)	-1.0	407.6*	2.2	-0.2
O=C(Nc1ccccc1)N1C[C@H]2[C@@H](c3ccccc31)[C@@H](CO)N2C(=O)c1ccncc1	-3.7	.	-3.8	.
COc1ccccc1/C=C/C(=O)N1CCc2cc(OC)c(OC)cc2C1C (configuration not stated)	20.7	388.7*	-1.8	0.2
SMILES	Statin myotox sup	Mot1-301 SUMO	Cneo AK release	Yeast Mot1 SUMO
CCC(C(=O)OC)n1cnc2c(nnn2-c2ccc(OC)cc2)c1=O (configuration not stated)	.	-12.5	0.1	.
O=C(NC1CCCCCC1)C1CCN(S(=O)(=O)c2cccc3cccnc23)CC1	-4.7	561.1*	0.2	0.7
C[C@@H]1CN([C@@H](C)CO)C(=O)Cc2cc(NC(=O)C3CCCCC3)ccc2O[C@@H]1CN(C)Cc1ccc(Oc2ccccc2)cc1	-19.3	.	-1.8	.
C[C@H](CO)N1C[C@H](C)[C@@H](CN(C)Cc2ccc(-c3ccccc3)cc2)Oc2ccc(NC(=O)Nc3ccccc3)cc2C1=O	-12.4	.	2.2	.
CC(OC(=O)c1cc(S(=O)(=O)N2CCOCC2)ccc1F)C(=O)NCc1ccc2c(c1)OCO2 (configuration not stated)	2.7	373.6*	-0.4	0.0
COc1cc(C2NC(=S)NC(O)(C(F)(F)F)C2C(=O)c2cccs2)cc(OC)c1O (configuration not stated)	.	-8.1	.	.
COc1ccc(CN(C)C[C@H]2Oc3ccc(NC(=O)Nc4ccc(F)cc4)cc3CC(=O)N([C@@H](C)CO)C[C@H]2C)cc1	11.6	.	1.2	.
COc1cccc(NC(=O)Nc2cc(C(=O)NC(C)C)ccc2N2CC3CC(C2)c2cccc(=O)n2C3)c1 (configuration not stated)	-5.4	401.9*	-3.2	0.5
Cc1ccc(S(=O)(=O)N(C)C[C@@H]2OCCCC[C@H](C)Oc3ccc(N(C)C)cc3C(=O)N([C@@H](C)CO)C[C@@H]2C)cc1	26.5	.	2.2	.
C[C@@H]1CN([C@@H](C)CO)C(=O)c2cc(NC(=O)C3CCCCC3)ccc2O[C@@H](C)CCCCO[C@H]1CN(C)C(=O)NC1CCCCC1	-50.0	.	-0.7	.
CCNC(=O)Nc1ccc2c(c1)C(=O)N(C)[C@H]1CC[C@H](CC(=O)NCc3cccc(F)c3)O[C@H]1CO2	4.8	.	5.9	.
CCn1c(C)c(C(C)=O)c(N2CCN(c3ccc(F)cc3)CC2)nc1=S	.	917.2*	-0.3	0.0
c1ccc(-c2csc(N3CCOCC3)n2)cc1	2.3	17.5	-2.6	.
C=C(C)C(=O)Nc1cccnc1Oc1ccc(F)cc1F	.	+	.	0.6
COc1ccc(S(=O)(=O)N(C)C[C@H]2OCCCC[C@H](C)Oc3ccc(NS(=O)(=O)c4cccs4)cc3C(=O)N([C@H](C)CO)C[C@@H]2C)cc1	.	.	1.6	.
C[C@@H]1CCCCO[C@@H](CN(C)C(=O)Nc2cccc3ccccc23)[C@H](C)CN([C@H](C)CO)C(=O)c2cc(NC(=O)Nc3ccc4c(c3)OCO4)ccc2O1	49.2	.	-0.1	.
c1ccc(N2CCN(C3CCSC3)CC2)cc1 (configuration not stated)	2.6	817.3*	0.9	0.5
O=C(NC1CCCC1)C(c1ccncc1)N(CC1CCCO1)C(=O)Cn1nnc(-c2cccs2)n1 (configuration not stated)	.	3.6	-0.8	.
Cc1ccc(N=c2ssnc2Cl)cc1	18.5	470.7*	-0.8	-0.8
C[C@H]1CN([C@@H](C)CO)C(=O)c2cc(NS(=O)(=O)c3ccc(Cl)cc3)ccc2O[C@@H]1CN(C)S(=O)(=O)c1ccc(F)cc1	-12.9	.	0.8	.
CCCc1cn(CC[C@H]2CC[C@H](NS(=O)(=O)c3ccccc3Cl)[C@@H](CO)O2)nn1	-4.1	.	-5.6	.
COc1cc(/C=C(\C#N)C(=O)NCCc2ccccc2)cc(OC)c1O	.	-0.6	.	.
NC(=O)CN1CCOCCN(CC(N)=O)CCOCC1	.	409.8*	.	0.3
Cc1ccc(-c2cc(C(F)F)n3ncc(C(=O)N4CCc5ccccc54)c3n2)cc1	.	9.0	.	.
